{"source": "ChEMBL document CHEMBL4400543", "about": "“Identification and Characterization of AES-135, a Hydroxamic Acid-Based HDAC Inhibitor That Prolongs Survival in an Orthotopic Mouse Model of Pancreatic Cancer” (J Med Chem, 2019)", "key": {"[1]": {"target": "Histone deacetylase 3 (Homo sapiens, UniProt O15379)", "sequence (O15379 whole entry)": "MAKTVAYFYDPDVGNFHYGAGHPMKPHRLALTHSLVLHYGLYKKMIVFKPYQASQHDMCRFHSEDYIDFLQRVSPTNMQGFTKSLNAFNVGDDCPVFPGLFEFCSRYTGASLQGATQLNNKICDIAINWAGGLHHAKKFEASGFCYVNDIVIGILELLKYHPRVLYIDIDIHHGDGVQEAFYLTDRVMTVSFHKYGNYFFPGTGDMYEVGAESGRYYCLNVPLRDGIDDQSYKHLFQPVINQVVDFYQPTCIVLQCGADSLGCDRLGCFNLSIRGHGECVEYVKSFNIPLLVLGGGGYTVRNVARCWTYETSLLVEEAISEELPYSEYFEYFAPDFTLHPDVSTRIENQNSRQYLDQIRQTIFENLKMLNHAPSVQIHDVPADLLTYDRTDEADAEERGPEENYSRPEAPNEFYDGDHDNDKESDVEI", "assay": "Inhibition of recombinant human HDAC3 expressed in SF9 baculoviral system using FAM-labeled acetylated peptide as substrate by EMSA", "outline": "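Full-length recombinant human enzyme from an Sf9 baculovirus system, in 100 mM HEPES pH 7.5 with 25 mM KCl, 0.1% BSA, 0.01% Triton X-100 and 1% DMSO. Final enzyme was 0.5 nM for HDAC3, 60 nM for HDAC6 and 5.0 nM for HDAC8. FAM-acetylated peptide was 1 μM. The read-out was product/(substrate+product) by microfluidic mobility shift, with inhibition set against DMSO and no-enzyme controls (quadruplicate). Compounds were tested at 12 threefold-spaced concentrations, and IC50 came from a four-parameter sigmoid fit.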"}, "[2]": {"target": "T1, Histone deacetylase 11 (Homo sapiens, UniProt Q96DB2)", "T1 sequence (Q96DB2 whole entry)": "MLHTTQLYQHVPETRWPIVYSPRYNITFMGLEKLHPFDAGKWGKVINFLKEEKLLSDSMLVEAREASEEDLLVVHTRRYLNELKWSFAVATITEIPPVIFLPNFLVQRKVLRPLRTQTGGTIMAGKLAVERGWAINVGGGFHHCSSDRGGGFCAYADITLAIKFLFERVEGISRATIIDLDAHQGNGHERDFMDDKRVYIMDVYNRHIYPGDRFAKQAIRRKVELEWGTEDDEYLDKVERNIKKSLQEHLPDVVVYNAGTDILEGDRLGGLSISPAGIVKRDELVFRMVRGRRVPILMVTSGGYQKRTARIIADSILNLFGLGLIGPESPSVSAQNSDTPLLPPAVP", "assay": "Inhibition of recombinant human HDAC11 expressed in SF9 baculoviral system using FAM-labeled acetylated peptide as substrate by EMSA", "outline": "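Full-length human HDAC11 (Sf9-expressed), 10 nM final, in 100 mM HEPES pH 7.5, 25 mM KCl, 0.1% BSA, 0.01% Triton X-100, 1% DMSO. FAM-acetylated peptide substrate at 100 μM, mobility-shift read-out. Product/(substrate + product) converted to % inhibition. IC50 from a four-parameter fit; dose-response spans 12 threefold dilutions from 30.0 μM.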"}, "[3]": {"target": "Polyamine deacetylase HDAC10 (Homo sapiens) (UniProt Q969S8)", "sequence (Q969S8 whole entry)": "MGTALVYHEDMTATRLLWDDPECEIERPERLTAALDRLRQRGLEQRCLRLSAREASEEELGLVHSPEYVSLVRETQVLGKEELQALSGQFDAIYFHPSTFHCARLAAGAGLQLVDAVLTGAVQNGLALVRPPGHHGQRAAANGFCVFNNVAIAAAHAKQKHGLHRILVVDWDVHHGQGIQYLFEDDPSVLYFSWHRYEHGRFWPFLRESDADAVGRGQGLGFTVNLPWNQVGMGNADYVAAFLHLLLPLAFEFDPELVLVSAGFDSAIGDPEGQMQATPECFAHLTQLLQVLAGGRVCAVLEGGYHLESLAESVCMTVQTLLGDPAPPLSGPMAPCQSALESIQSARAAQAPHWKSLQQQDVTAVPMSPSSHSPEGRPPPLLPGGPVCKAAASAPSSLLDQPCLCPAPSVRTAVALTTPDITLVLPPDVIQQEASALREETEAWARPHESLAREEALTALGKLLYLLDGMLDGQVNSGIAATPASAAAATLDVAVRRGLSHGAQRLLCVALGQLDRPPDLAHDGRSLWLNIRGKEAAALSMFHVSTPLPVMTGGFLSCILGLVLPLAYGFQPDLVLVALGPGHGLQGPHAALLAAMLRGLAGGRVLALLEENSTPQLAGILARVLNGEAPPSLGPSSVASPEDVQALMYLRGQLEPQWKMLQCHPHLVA", "assay": "Inhibition of recombinant human HDAC10 expressed in SF9 baculoviral system at 10 uM using FAM-labeled acetylated peptide as substrate by EMSA relative to control", "outline": "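Full-length recombinant human HDACs from an Sf9 baculovirus system. Single-point screen at 10 μM by microfluidic mobility-shift assay with FAM-labeled acetylated peptide substrate. Buffer: 100 mM HEPES pH 7.5, 25 mM KCl, 0.1% BSA, 0.01% Triton X-100, 1% DMSO. % inhibition from product/(substrate + product) against no-inhibitor and no-enzyme controls.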"}, "[4]": {"system": "MV4-11", "assay": "Cytotoxicity against human MV4-11 cells at 50 uM after 72 hrs by CellTiter-Blue assay", "format": "functional, cell-based", "outline": "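Cells in 10% FBS medium, 10 000 cells/well, treated 24 h after plating. Twofold dilution series from a 50.0 μM top dose to 0.097656 μM, in triplicate, 0.5% DMSO vehicle. 72 h at 37 °C, 5% CO2. CellTiter-Blue for 1–4 h, fluorescence 560/590 nm. IC50 by nonlinear regression.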"}, "[5]": {"system": "PC-3", "assay": "Cytotoxicity against human PC3 cells at 50 uM after 72 hrs by CellTiter-Blue assay", "format": "functional, cell-based"}, "[6]": {"assay": "Drug uptake in NSG mouse serum at 20 mg/kg, ip administered as single dose and measured at 1 hr by HPLC-MS/MS analysis", "format": "ADME, organism-based", "settings": "read-out: Drug uptake", "outline": "(§1)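 NSG mice given a single 20 mg/kg IP dose in Cremophor EL/EtOH (1:1, 4% final volume)/sterile saline. Tail-vein blood at 0.5, 1, 2, 4, 8 and 24 h, n = 2. Drug quantified in serum/plasma. Half-life and clearance calculated assuming 100% bioavailability.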"}, "[7]": {"assay": "Drug uptake in NSG mouse serum at 40 mg/kg, ip administered daily for 5 days by HPLC-MS/MS analysis", "format": "ADME, organism-based", "settings": "read-out: Drug uptake", "outline": "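NSG mice dosed IP once daily for 5 days at 10 or 40 mg/kg, n = 6. Blood collected 5 h after the final injection for serum drug concentration, reported ± SD.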"}, "[8]": {"system": "Pa03C", "assay": "Cytotoxicity against human Pa03C cells assessed as reduction in tumor spheroid intensity after 72 hrs in presence of human CAF19 cells by Alamar Blue assay", "format": "functional, cell-based", "outline": "(§2)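 3D spheroids of patient-derived PDAC cells (tomato red) alone or with CAF19 cells, plus CAF cultures. Imaging read-outs: area is the μ2 of objects above a tomato red intensity threshold; intensity is summed red or green pixel fluorescence after background removal. n = 3–5.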"}, "[9]": {"assay": "Cytotoxicity against human […] cells assessed as reduction in tumor spheroid intensity after 72 hrs by Alamar Blue assay", "format": "cell-based", "outline": "as §2"}, "[10]": {"system": "Panc1005", "assay": "Cytotoxicity against human Panc 10.05 cells assessed as reduction in tumor spheroid area after 72 hrs by Alamar Blue assay", "format": "functional, cell-based", "settings": "Panc1005, 72 h", "outline": "as §2"}, "[11]": {"system": "Panc1005", "assay": "Cytotoxicity against human Panc 10.05 cells assessed as reduction in tumor spheroid intensity after 72 hrs in presence of human CAF19 cells by Alamar Blue assay", "format": "functional, cell-based", "settings": "Panc1005, 72 h", "outline": "as §2"}, "[12]": {"assay": "Selectivity ratio of IC50 for human CAF19 cells to IC50 for human Panc 10.05 cells"}, "[13]": {"target": "Signal transducer and activator of transcription 3 (Homo sapiens) (UniProt P40763)", "sequence (P40763 whole entry)": "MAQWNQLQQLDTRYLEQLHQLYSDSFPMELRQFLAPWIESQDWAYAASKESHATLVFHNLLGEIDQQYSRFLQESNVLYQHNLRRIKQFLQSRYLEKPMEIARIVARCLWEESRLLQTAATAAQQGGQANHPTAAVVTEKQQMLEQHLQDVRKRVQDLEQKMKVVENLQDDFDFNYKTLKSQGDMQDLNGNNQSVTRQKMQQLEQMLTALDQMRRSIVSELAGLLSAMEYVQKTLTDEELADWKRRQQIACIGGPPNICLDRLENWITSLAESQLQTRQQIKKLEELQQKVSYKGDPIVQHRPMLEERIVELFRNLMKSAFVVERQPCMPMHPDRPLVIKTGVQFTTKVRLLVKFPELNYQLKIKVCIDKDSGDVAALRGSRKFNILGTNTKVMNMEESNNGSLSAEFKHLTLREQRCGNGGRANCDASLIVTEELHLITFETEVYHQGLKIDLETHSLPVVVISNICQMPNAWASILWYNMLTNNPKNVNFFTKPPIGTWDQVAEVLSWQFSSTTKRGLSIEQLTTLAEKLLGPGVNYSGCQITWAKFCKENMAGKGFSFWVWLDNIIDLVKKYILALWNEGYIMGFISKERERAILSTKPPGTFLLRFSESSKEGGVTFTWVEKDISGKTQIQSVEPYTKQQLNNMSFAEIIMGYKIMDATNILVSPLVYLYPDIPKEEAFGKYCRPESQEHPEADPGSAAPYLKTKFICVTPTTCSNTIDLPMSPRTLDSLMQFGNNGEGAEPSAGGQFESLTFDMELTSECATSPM", "assay": "Inhibition of STAT3 phosphorylation at S727 residue in human BTSC 147EF cells at 2 uM after 3 to 24 hrs by Western blot method", "format": "cell-based", "outline": "(§3)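 BTSCs dissociated to single cells and treated with drug or DMSO. Lysed in RIPA buffer with protease inhibitors. 20 μg lysate run on SDS-PAGE and transferred to nitrocellulose. Blocked in 5% milk, primary antibody overnight at 4 °C, then HRP secondary for 1 h.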"}, "[14]": {"target": "Signal transducer and activator of transcription 3 (Homo sapiens) (UniProt P40763)", "assay": "Inhibition of STAT3 phosphorylation at Y705 residue in human BTSC 147EF cells at 2 uM after 3 to 24 hrs by Western blot method", "format": "cell-based", "outline": "as §3"}, "[15]": {"assay": "Drug recovery in CD1 mouse plasma after 6 hrs by LC-ESI MS analysis", "format": "ADME, cell-free", "settings": "read-out: Drug recovery"}, "[16]": {"assay": "Tmax in NSG mouse at 20 mg/kg, ip administered as single dose by HPLC-MS/MS analysis", "format": "ADME, organism-based", "settings": "in vivo", "outline": "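NSG mice received a single 20 mg/kg IP injection in Cremophor EL/EtOH (1:1, 4% final volume)/sterile saline. Tail-vein blood was taken at 0.5, 1, 2, 4, 8 and 24 h, and compound was quantified in plasma (n = 2).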"}, "[17]": {"assay": "Clearance in NSG mouse at 20 mg/kg, ip administered as single dose by HPLC-MS/MS analysis", "format": "ADME, organism-based", "settings": "in vivo", "outline": "as §1"}, "[18]": {"assay": "Bioavailability in NSG mouse at 20 mg/kg, ip administered as single dose by HPLC-MS/MS analysis", "format": "ADME, organism-based", "settings": "in vivo"}, "[19]": {"assay": "Toxicity in NSG mouse at 10 to 40 mg/kg, ip assessed as induction of body weight loss administered daily for 5 days by HPLC-MS/MS analysis", "format": "organism-based", "settings": "in vivo, 120 h", "outline": "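NSG mice were given 10 or 40 mg/kg IP once daily for 5 days (n = 6). Blood was drawn 5 h after the last injection for compound measurement. Toxicity was judged by percentage weight loss versus vehicle-treated mice.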"}}, "note": "Active and inactive are the calls of the source.", "data": [{"smiles": "CC(C)(C)c1ccc(CN(C(=O)CN(Cc2c(F)c(F)c(F)c(F)c2F)S(=O)(=O)c2ccc(F)cc2)c2ccc(C(=O)NO)cc2)cc1", "values": [{"measurement": "IC50", "setting": "[1]", "result": 654, "unit": "nM"}, {"measurement": "IC50", "setting": "[2]", "result": 636, "unit": "nM"}, {"measurement": "inhibition", "setting": "[3]", "result": 70, "unit": "%"}, {"measurement": "Activity", "setting": "[4]", "result": "Active"}, {"measurement": "Activity", "setting": "[5]", "result": "Active"}, {"measurement": "concentration at 1 h", "setting": "[6]", "result": 5400, "unit": "ng/mL"}, {"measurement": "concentration at 120 h", "setting": "[7]", "result": 2640, "unit": "nM"}, {"measurement": "IC50", "setting": "[8]", "result": 1560, "unit": "nM"}, {"measurement": "IC50", "setting": "[9]", "result": "3400 to 4500", "unit": "nM"}, {"measurement": "IC50", "setting": "[10]", "result": 970, "unit": "nM"}, {"measurement": "IC50", "setting": "[11]", "result": 500, "unit": "nM"}, {"measurement": "Ratio IC50", "setting": "[12]", "result": "5 - 6"}, {"measurement": "inhibition", "setting": "[13]", "result": "inactive"}, {"measurement": "inhibition", "setting": "[14]", "result": "inactive"}, {"measurement": "remaining at 6 h", "setting": "[15]", "result": "16 to 20", "unit": "%"}, {"measurement": "Tmax", "setting": "[16]", "result": 30, "unit": "min"}, {"measurement": "CL/F", "setting": "[17]", "result": 0.0667, "unit": "mL/min"}, {"measurement": "bioavailability", "setting": "[18]", "result": 100, "unit": "%"}, {"measurement": "Activity", "setting": "[19]", "result": "Non-Toxic"}]}]}
